The values below come from ChEMBL document CHEMBL3244370, “Synthesis, metabolism, and antitumor activity of deuterated analogues of 1-(2-chloroethyl)-3-cyclohexyl-1-nitrosourea” (J Med Chem, 1978).

In series [1] the test system is Liver microsome. Nature of the series: Retention time in Wistar rat liver microsomes at 50 ug/ml after 10 mins by HPLC analysis. Type of series: ADME. Summed up: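 Liver microsomes from phenobarbital-pretreated male Wistar rats (protein 2.1 mg/mL), with an NADPH-generating system (NADP, glucose 6-phosphate, MgCl2, G6P dehydrogenase) in 0.1 M phosphate pH 7.4. Incubated under oxygen at 37 °C for 10 min, then extracted with hexane. OH-CCNU isomers resolved by analytical HPLC using n-heptane–dichloromethane–propan-2-ol (960:63:35) at 1.9 mL/min; elution times recorded.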

The nature of series [2]: Antitumor activity against mouse TLX5 cells allografted in mouse assessed as increase in host survival time at 40 mg/kg relative to control. Type of series: functional, TLX-5.
Series [3] is described as follows: Antitumor activity against mouse TLX5 cells allografted in mouse assessed as increase in host survival time at 5 mg/kg relative to control. Type of series: functional, TLX-5.
Series [4] in a line: Antitumor activity against mouse TLX5 cells allografted in mouse assessed as increase in host survival time at 160 mg/kg relative to control. Type of series: functional, TLX-5.
Series [5] relates to Liver microsome. Nature of the series: Drug metabolism in Wistar rat liver microsomes assessed as recovered CCNU level at 2.8 mg after 10 mins by HPLC analysis. In kind it is ADME. The following applies: in vitro. Summed up:
(§1)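 Microsomes from phenobarbital-pretreated male Wistar rat liver (protein 2.1 mg/mL) in 0.1 M phosphate pH 7.4 with NADP, glucose 6-phosphate, MgCl₂ and G6PDH. Incubated under O₂ at 37 °C for 10 min; 2.8 mg (12 μmol) substrate in 20 mL total. Hexane extraction, then silica HPLC quantification of residual CCNU and OH-CCNU isomers.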

The test system of series [6] is Liver microsome. The series is described as follows: Drug metabolism in Wistar rat liver microsomes assessed as recovered total OH-CCNU derivatives level at 2.8 mg after 10 mins by HPLC analysis. The following applies: in vitro. In kind it is ADME. A digest of the protocol: as §1
On the technique in general: Microsomes from liver hold many membrane-bound enzymes, among them those of drug oxidation.

The nature of series [7]: Antitumor activity against mouse TLX5 cells allografted in mouse assessed as increase in host survival time at 10 mg/kg relative to control. Type of series: functional, TLX-5.
Series [8] in a line: Antitumor activity against mouse TLX5 cells allografted in mouse assessed as increase in host survival time at 20 mg/kg relative to control. Type of series: functional, TLX-5.
Series [9] is described as follows: Antitumor activity against mouse TLX5 cells allografted in mouse assessed as increase in host survival time at 80 mg/kg relative to control. In kind it is functional, TLX-5.
Series [10] can be described thus: Drug metabolism in Wistar rat liver microsomes at 50 ug/ml after 2.5 mins. Type of series: ADME. The note with it: read-out: Drug metabolism. Summed up: (§2)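 Equimolar CCNU and CCNU-d10, each 50 μg/mL (0.21 mM), co-incubated at 37 °C under O₂ with phenobarbital-induced male Wistar rat liver microsomes plus NADPH-generating system in 0.1 M phosphate pH 7.4. Duplicate 1 mL samples taken at intervals into hexane containing CCNU-d4 internal standard. Residual drug measured by 12 eV mass spectrometry. Heat-inactivated microsomes used as control.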

Series [11] can be described thus: Drug metabolism in Wistar rat liver microsomes at 50 ug/ml after 10 mins. In kind it is ADME. The following applies: read-out: Drug metabolism. Summed up: as §2
Series [12] in a line: Drug metabolism in Wistar rat liver microsomes at 50 ug/ml after 20 mins. Type of series: ADME. The following applies: read-out: Drug metabolism. Summed up: as §2
The nature of series [13]: Drug metabolism in Wistar rat liver microsomes at 50 ug/ml after 5 mins. In kind it is ADME. The note with it: read-out: Drug metabolism. A digest of the protocol:
as §2

Series [14] has as its system W256. Nature of the series: Antitumor activity against 0.25 ug/ml compound treated rat Walker 256 cells allografted in rat assessed as increase of host survival time cells incubated for 2 hrs with rat liver microsomes and NADPH prior to animal injection. Type of series: functional.
The test system of series [15] is W256. Nature of the series: Antitumor activity against 0.25 ug/ml compound treated rat Walker 256 cells allografted in rat assessed as increase of host survival time cells incubated for 2 hrs with NADPH prior to animal injection. In kind it is functional.
The subject of series [16] is W256. Nature of the series: Antitumor activity against 4 ug/ml compound treated rat Walker 256 cells allografted in rat assessed as increase of host survival time cells incubated for 2 hrs with rat liver microsomes and NADPH prior to animal injection. Type of series: functional.
Series [17] deals with W256. The series is described as follows: Antitumor activity against 1 ug/ml compound treated rat Walker 256 cells allografted in rat assessed as increase of host survival time cells incubated for 2 hrs with NADPH prior to animal injection. In kind it is functional.
The test system of series [18] is W256. The series is described as follows: Antitumor activity against 1 ug/ml compound treated rat Walker 256 cells allografted in rat assessed as increase of host survival time cells incubated for 2 hrs with rat liver microsomes and NADPH prior to animal injection. Type of series: functional.
Series [19] relates to W256. The series is described as follows: Antitumor activity against 0.5 ug/ml compound treated rat Walker 256 cells allografted in rat assessed as increase of host survival time cells incubated for 2 hrs with rat liver microsomes and NADPH prior to animal injection. In kind it is functional.
Series [20] relates to W256. Nature of the series: Antitumor activity against 0.5 ug/ml compound treated rat Walker 256 cells allografted in rat assessed as increase of host survival time cells incubated for 2 hrs with NADPH prior to animal injection. Type of series: functional.
The subject of series [21] is W256. Nature of the series: Antitumor activity against 4 ug/ml compound treated rat Walker 256 cells allografted in rat assessed as increase of host survival time cells incubated for 2 hrs with NADPH prior to animal injection. Type of series: functional.

Turning to `O=NN(CCCl)C(=O)N[C@H]1CC[C@@H](O)CC1`, the Retention_time with Liver microsome [1] was 9.6 min.

The compound `O=NN(CCCl)C(=O)N[C@H]1CC[C@H](O)CC1` returned a Retention_time in the series with Liver microsome [1] of 16.9 min.

The compound `O=NN(CCCl)C(=O)N[C@H]1CCCC[C@H]1O` returned a Retention_time with Liver microsome [1] of 2.8 min.

On to `[2H]C1([2H])CCCC([2H])([2H])C1NC(=O)N(CCCl)N=O`, for which the Activity is on record as 178.7% in series [2]; -5.1% in [3]; -21.3% in [4]; 63.6% in [7]; 79.7% in series [8]; -9.1% in series [9]. The Drug metabolism was 272 µg in the series with Liver microsome [5] and 1089 µg in the series on Liver microsome [6].

For the compound `[2H]C1([2H])CC(NC(=O)N(CCCl)N=O)CC([2H])([2H])C1([2H])[2H]`, the Activity in series [2] is 81.4%; in series [3], 38.1%; in [4] it was -32%; in series [7], 38.1%; in series [8], 95.8%; in series [9], -7.3%. Further, the Drug metabolism in the series on Liver microsome [5] was 538 µg; in the series on Liver microsome [6], 994 µg.

As for `[2H]C1([2H])C(NC(=O)N(CCCl)N=O)C([2H])([2H])C([2H])([2H])C([2H])([2H])C1([2H])[2H]`, the Activity in series [2] was 217%; in [4], -28%; in series [7], 20%; in series [8] it was 42%; in series [9], -22%. Further, the Drug metabolism in the series on Liver microsome [5] worked out at 498 µg; in the series on Liver microsome [6], 911 µg. Besides, in [10], the metabolised at 2.5 min, 50 ug/ml was 16.1%. The metabolised at 10 min, 50 ug/ml in series [11] was found to be 69.5%. In addition, the metabolised at 20 min, 50 ug/ml in [12] amounted to 91.9%. In series [13], the metabolised at 5 min, 50 ug/ml was determined as 38.3%.

In the series with Liver microsome [1], `O=NN(CCCl)C(=O)N[C@H]1CCCC[C@@H]1O` showed a Retention_time of 3.8 min.

In the series on Liver microsome [1], `O=NN(CCCl)C(=O)N[C@H]1CCC[C@@H](O)C1` registered a Retention time of 7.8 min.

In the case of `O=NN(CCCl)C(=O)N[C@H]1CCC[C@H](O)C1`, in the series with Liver microsome [1], the Retention time turned out to be 7.1 min.

`O=NN(CCCl)C(=O)NC1CCCCC1` [LOMUSTINE]: the Activity in [2] is reported as 76.8%; in [3], 1%; with W256 [14] it was 21%; in the series on W256 [15], 9%; in series [4], -31.4%; in the series with W256 [17], 64%. For the same compound, the Activity in the series on W256 [18] is listed as 145%; in the series on W256 [19], 106%; in series [7], 54%; in [8], 69.6%; with W256 [20], 60%; in [9], -23.3%. The Survival with W256 [16] and in the series on W256 [21] was 30 days each time. Further, in the series on Liver microsome [6], the Drug metabolism was 1230 µg. The metabolised at 2.5 min, 50 ug/ml in [10] amounted to 26.8%. Besides, the metabolised at 10 min, 50 ug/ml in [11] is 72.5%. In addition, the metabolised at 20 min, 50 ug/ml in series [12] came out at 91.8%. The metabolised at 5 min, 50 ug/ml in series [13] was 47.9%.
